In brackets after ≈: the same amount, converted by molar mass. Activity calls are given as the source filed them. The calls are words filed in the database; no cut-off is given here.
Assays:
[1] = target: T1, Fatty-acid amide hydrolase 1 (Mus musculus, UniProt O08914); assay: Inhibition of FAAH in mouse brain membranes using [14C]-AEA as substrate incubated for 15 mins by scintillation counting method; format: cell membranes
T1 sequence (O08914 whole entry): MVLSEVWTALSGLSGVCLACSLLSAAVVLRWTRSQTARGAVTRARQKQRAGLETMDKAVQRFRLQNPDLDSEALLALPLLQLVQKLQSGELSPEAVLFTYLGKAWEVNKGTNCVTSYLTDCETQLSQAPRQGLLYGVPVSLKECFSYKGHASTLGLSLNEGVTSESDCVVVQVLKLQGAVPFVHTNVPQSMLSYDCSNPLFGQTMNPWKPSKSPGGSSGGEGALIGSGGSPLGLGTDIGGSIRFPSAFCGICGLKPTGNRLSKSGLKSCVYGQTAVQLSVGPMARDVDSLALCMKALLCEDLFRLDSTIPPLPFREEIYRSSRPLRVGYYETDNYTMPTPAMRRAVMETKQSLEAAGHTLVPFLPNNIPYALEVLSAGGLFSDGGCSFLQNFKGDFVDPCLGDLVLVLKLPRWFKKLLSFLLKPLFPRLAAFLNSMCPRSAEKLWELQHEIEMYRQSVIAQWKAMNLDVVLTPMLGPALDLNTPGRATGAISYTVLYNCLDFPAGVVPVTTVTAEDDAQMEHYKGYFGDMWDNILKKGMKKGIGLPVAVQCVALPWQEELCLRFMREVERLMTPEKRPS

[2] = target: T1, Fatty-acid amide hydrolase 1; assay: Inhibition of FAAH in mouse brain membranes assessed as inhibitory constant using [14C]-AEA as substrate incubated for 15 mins by scintillation counting method; format: cell membranes
Summary of the method: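 Mouse brain incubated with 10 μM [¹⁴C]AEA at 37 °C for 15 min, pH 9.0, compound added to the medium. Stopped with chloroform/methanol 2:1; [¹⁴C]ethanolamine released into the aqueous phase measured. Mean of at least three experiments.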

D(2) dopamine receptor = D(2) dopamine receptor (Homo sapiens, UniProt P14416); assay: Displacement of [3H]-spiperone from human D2 receptor expressed in CHO cells co-expressing Galpha16 incubated for 120 mins by liquid scintillation counting method; format: cell-based
Chain of D(2) dopamine receptor (P14416 whole entry): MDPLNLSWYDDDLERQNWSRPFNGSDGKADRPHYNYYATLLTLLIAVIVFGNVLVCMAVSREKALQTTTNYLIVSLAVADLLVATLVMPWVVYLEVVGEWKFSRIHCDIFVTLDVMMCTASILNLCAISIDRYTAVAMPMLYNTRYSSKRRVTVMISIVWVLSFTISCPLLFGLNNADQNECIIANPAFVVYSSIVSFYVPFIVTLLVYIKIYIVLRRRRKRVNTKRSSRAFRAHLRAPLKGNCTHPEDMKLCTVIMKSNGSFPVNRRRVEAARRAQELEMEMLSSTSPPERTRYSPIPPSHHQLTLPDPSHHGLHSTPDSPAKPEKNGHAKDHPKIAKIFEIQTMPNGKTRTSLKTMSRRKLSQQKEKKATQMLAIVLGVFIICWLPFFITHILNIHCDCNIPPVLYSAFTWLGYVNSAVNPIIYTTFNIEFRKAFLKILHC
Summary of the method: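 Membranes from CHO cells expressing hD2 with Gα16; 2 μg protein/well, 0.08 nM [³H]-spiperone final, 23 °C for 120 min. Stopped by rapid filtration on PEI-soaked GF/B filters, bound radioactivity counted; Ki by Cheng-Prusoff; at least three experiments.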

D(3) dopamine receptor = D(3) dopamine receptor (Homo sapiens, UniProt P35462); assay: Displacement of [3H]-spiperone from human D3 receptor expressed in CHO cells co-expressing Galpha16 incubated for 120 mins by liquid scintillation counting method; format: cell-based
Chain of D(3) dopamine receptor (P35462 whole entry): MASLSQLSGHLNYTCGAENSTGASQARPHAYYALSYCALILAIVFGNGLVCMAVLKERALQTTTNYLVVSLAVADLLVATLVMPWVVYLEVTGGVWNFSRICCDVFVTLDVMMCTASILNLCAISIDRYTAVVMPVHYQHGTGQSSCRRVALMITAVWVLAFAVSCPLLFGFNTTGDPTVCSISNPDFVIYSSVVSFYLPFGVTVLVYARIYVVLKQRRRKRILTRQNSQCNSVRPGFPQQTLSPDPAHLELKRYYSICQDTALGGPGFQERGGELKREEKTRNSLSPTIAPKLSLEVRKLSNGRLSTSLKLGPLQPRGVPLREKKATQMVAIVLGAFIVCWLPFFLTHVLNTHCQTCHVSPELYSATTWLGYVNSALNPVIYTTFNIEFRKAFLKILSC

[3] = target: Voltage-gated inwardly rectifying potassium channel KCNH2 (Homo sapiens, UniProt Q12809); assay: Inhibition of human ERG expressed in HEK293 cells […] by patch clamp assay; format: cell-based
Chain of Voltage-gated inwardly rectifying potassium channel KCNH2 (Q12809 whole entry): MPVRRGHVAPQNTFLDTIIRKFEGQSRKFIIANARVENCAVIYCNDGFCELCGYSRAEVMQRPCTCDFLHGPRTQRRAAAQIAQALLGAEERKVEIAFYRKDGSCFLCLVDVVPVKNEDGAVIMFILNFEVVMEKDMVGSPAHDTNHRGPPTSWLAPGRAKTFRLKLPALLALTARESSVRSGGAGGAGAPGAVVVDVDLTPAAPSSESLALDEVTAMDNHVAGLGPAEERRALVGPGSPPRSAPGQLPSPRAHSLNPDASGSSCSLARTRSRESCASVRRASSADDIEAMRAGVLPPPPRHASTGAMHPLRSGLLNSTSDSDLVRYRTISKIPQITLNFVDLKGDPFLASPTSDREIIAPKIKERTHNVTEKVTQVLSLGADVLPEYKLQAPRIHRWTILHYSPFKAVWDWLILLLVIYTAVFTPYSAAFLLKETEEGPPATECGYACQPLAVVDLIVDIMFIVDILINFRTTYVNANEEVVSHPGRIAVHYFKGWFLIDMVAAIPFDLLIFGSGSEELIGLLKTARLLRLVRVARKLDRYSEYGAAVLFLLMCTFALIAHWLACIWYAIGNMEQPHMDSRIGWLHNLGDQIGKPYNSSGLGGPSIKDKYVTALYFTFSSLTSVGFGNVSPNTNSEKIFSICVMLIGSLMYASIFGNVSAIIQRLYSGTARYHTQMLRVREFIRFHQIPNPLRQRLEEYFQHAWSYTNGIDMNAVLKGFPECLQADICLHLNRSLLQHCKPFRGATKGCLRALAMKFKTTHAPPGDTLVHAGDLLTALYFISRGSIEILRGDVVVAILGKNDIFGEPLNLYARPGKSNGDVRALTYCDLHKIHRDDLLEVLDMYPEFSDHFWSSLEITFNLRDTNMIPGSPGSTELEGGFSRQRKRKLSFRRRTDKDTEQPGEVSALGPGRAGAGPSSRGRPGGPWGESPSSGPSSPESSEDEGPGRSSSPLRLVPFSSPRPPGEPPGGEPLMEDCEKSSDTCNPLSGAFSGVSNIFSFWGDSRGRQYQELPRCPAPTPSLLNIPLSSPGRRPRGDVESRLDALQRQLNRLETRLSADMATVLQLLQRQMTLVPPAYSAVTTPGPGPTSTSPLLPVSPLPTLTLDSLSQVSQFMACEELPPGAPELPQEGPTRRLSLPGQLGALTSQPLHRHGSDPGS
Summary of the method: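 HEK293 cells stably expressing hERG under a tetracycline-inducible promoter (10 μg/mL tetracycline for 24, 48 or 72 h). Automated patch clamp, tail current; 0.1, 1 and 10 μM in 0.1% DMSO after 3 min vehicle, 5 min exposure. Residual current vs vehicle gives % inhibition; IC50 estimated; at least two cells.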

[4] = target: Cannabinoid receptor 1 (Mus musculus) (UniProt P47746); assay: Displacement of [3H]CP55, 940 from mouse brain membrane CB1 receptor
Chain of Cannabinoid receptor 1 (Mus musculus) (P47746 whole entry): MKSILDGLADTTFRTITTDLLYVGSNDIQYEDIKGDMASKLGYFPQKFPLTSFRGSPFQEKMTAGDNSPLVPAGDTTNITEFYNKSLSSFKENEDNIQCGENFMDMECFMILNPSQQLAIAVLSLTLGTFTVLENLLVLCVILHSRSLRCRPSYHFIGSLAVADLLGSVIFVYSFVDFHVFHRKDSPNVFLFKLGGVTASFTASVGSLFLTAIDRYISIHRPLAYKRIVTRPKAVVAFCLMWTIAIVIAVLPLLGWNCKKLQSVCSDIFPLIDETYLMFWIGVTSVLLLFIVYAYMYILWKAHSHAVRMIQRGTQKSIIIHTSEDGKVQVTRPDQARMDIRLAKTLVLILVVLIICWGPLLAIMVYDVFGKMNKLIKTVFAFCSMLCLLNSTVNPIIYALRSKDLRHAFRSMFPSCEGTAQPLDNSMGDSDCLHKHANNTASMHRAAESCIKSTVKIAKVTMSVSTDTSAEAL
Summary of the method: (§1)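 Mouse brain membrane fraction (18000×g pellet) in 50 mM Tris-HCl, 2 mM Tris-EDTA, 3 mM MgCl2, pH 7.4. Rapid filtration binding with the agonist [³H]CP55,940; nonspecific binding defined with 1 μM unlabelled agonist; compound added directly to the incubation.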

[5] = target: Cannabinoid receptor 2 (Mus musculus) (UniProt P47936); assay: Displacement of [3H]CP55, 940 from mouse brain membrane CB2 receptor; summary of the method: as §1
Chain of Cannabinoid receptor 2 (Mus musculus) (P47936 whole entry): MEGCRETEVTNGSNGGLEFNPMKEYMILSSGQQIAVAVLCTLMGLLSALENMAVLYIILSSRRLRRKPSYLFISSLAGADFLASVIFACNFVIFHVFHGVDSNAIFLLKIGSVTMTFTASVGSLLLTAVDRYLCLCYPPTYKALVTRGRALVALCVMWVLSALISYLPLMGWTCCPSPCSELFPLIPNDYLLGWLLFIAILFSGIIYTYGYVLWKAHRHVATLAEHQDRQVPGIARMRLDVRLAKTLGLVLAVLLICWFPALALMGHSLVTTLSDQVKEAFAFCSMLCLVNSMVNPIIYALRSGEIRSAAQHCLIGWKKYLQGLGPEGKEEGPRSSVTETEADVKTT

[6] = target: T2, Monoglyceride lipase (Mus musculus) (UniProt O35678); assay: Inhibition of MAGL in mouse brain assessed as release of [3H]glycerol using [3H]-2-OG as substrate incubated for 30 mins by scintillation counting method; format: tissue-based
T2 sequence (whole entry): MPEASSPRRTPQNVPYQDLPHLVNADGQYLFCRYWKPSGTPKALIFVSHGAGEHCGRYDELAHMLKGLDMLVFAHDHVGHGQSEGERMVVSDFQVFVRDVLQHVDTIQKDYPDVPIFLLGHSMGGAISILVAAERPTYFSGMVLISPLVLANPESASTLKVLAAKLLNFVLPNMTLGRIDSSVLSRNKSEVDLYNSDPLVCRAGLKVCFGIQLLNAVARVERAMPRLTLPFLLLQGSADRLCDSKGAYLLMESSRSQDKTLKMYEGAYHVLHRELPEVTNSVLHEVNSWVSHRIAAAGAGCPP
Summary of the method: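 Mouse brain homogenised in 50 mM sodium phosphate pH 8.0 with 0.32 M sucrose, spun sequentially up to 100,000×g. Final supernatant incubated with 10 μM [³H]2-OG at 37 °C for 30 min; stopped with chloroform/methanol and aqueous [³H]glycerol scintillation-counted.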

[7] = Solubility of compound in DMSO at pH 3 incubated for […] by HPLC/UV/DAD analysis; format: physicochemical
Summary of the method: (§2)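 10 mM DMSO stock diluted to 250 μM (2.5% DMSO) in 50 mM acetic acid (pH 3.0) or 50 mM PBS (pH 7.4). Shaken 24 h at 25 °C, filtered, diluted 1:2 and quantified by HPLC-UV at 254 nm against a 250 μM standard; triplicate average.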

[8] = Solubility of compound in DMSO at pH 7.4 incubated for […] by HPLC/UV/DAD analysis; format: physicochemical; summary of the method: as §2
[9] = Chemical stability of compound in DMSO assessed as remaining compound at pH 3 incubated for 24 hrs by HPLC/UV/DAD analysis; format: physicochemical; settings: read-out: Stability
Summary of the method: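 Samples at 250 μM (2.5% DMSO) in 50 mM acetic acid, pH 3.0, held 24 h at 25 °C. HPLC/UV/DAD peak area at 254 nm after 24 h divided by area at T0 × 100; triplicate average.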

NIH3T3 = assay: Cytotoxicity against mouse NIH/3T3 cells assessed as cell viability incubated for 24 hrs by neutral red uptake based assay; settings: NIH3T3, 24 h
Summary of the method: (§3)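 NIH3T3 or U-373-MG cells grown in DMEM with 10% FCS at 37 °C, 5% CO2; compound from DMSO stock diluted in complete medium, 4–100 μM, 24 h. Viability by Neutral Red Uptake (3 h NR loading, acetic acid/ethanol extraction, A540), normalised to % control; IC50 reported. Three experiments in six replicates, Student's t test.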

U373 MG = assay: Cytotoxicity against human U373MG cells assessed as cell viability incubated for 24 hrs by neutral red uptake based assay; set-up: species or system U-373MG ATCC; summary of the method: as §3
[10] = Metabolic stability in rat liver microsomes assessed as apparent decay constant at 5 uM incubated for 60 mins by UV-Vis spectrophotometry; format: ADME, Microsome; settings: 1 h
[11] = Metabolic stability in rat liver microsomes assessed as intrinsic clearance at 5 uM incubated for 60 mins by UV-Vis spectrophotometry; format: ADME, Microsome; settings: read-out: CLH
[12] = Metabolic stability in rat liver microsomes assessed as half life at 5 uM incubated for 60 mins by UV-Vis spectrophotometry; format: ADME, Microsome
[13] = Metabolic stability in human liver microsomes assessed as apparent decay constant at 5 uM incubated for 60 mins by UV-Vis spectrophotometry; format: ADME, Microsome; settings: 1 h
[14] = Metabolic stability in human liver microsomes assessed as intrinsic clearance at 5 uM incubated for 60 mins by UV-Vis spectrophotometry; format: ADME, Microsome; settings: read-out: CLH
[15] = Metabolic stability in human liver microsomes assessed as half life at 5 uM incubated for 60 mins by UV-Vis spectrophotometry; format: ADME, Microsome
IMR-32 [16] = assay: Cytotoxicity against human IMR32 cells at 0.1 to 50 uM incubated for 24 hrs by LDH release assay; format: cell-based; settings: imr-32, 24 h
Summary of the method: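 IMR 32 cells exposed 24 h to 0.1, 0.5, 1, 5, 10 and 50 μM; LDH release expressed as percent of maximal release from Triton X-100-treated cells (100%). Samples run at least in triplicate, mean ± SD.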

IMR-32 [17] = assay: Antiinflammatory activity in human IMR32 cells assessed as reduction in LPS-induced NF-kappaB-DNA binding at 0.5 and 1 uM preincubated for 24 hrs followed by LPS stimulation and measured after 30 mins by ELISA; format: functional, cell-based
Summary of the method: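 IMR 32 cells pre-treated 24 h at 0.5 and 1 μM, then challenged with 100 μg/mL LPS for 30 min; NF-κB p65 binding of nuclear extracts to the DNA consensus sequence measured. Mean ± SEM of 3 independent experiments.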

IMR-32 [18] = assay: Antiinflammatory activity in human IMR32 cells assessed as reduction in LPS-induced NF-kappaB-DNA binding at 0.5 and 1 uM preincubated for 24 hrs followed by LPS stimulation and measured after 30 mins by immunoblot analysis; format: functional, cell-based
[19] = Retention time of compound in human liver microsomes incubated for 30 mins by HPLC analysis; format: ADME, Microsome; settings: 0.5 h

| Compound | IC50 [1] | Ki [2] | Ki (D(2) dopamine receptor) | Ki (D(3) dopamine receptor) | IC50 [3] | also measured |
| --- | --- | --- | --- | --- | --- | --- |
| Cc1cc(C(N)=O)c(-c2cccc(OC(=O)NCCN3CCN(c4ccccc4)CC3)c2)n1C | 0.175 µM | 0.046 µM | – | – | – | – |
| NC(=O)c1ccn(-c2cccc(NC(=O)NCCN3CCN(c4ccccc4)CC3)c2)c1 | 1.6 µM | 0.42 µM | – | – | – | – |
| Cc1cc(C(N)=O)c(-c2cccc(OC(=O)NCCCN3CCN(c4ccccc4)CC3)c2)o1 | 0.062 µM | 0.016 µM | 0.029 µM | 0.019 µM | 1.1 µM | – |
| Cn1c(C(N)=O)ccc1-c1cccc(OC(=O)NCCN2CCN(c3ccccc3)CC2)c1 | 0.791 µM | 0.203 µM | 0.056 µM | 0.076 µM | 6.4 µM | – |
| Cc1cc(C(N)=O)c(-c2cccc(OC(=O)NCCN3CCN(c4ccccc4)CC3)c2)s1 | 0.026 µM | 0.00688 µM | 0.214 µM | 0.148 µM | 0.28 µM | – |
| Cc1cc(C(N)=O)c(-c2cccc(OC(=O)NCCN3CCN(c4ccccc4)CC3)c2)o1 | 0.00089 µM | 0.00023 µM | 0.138 µM | 0.105 µM | < 0.1 µM | pIC50 ([3]; hek293): > 7; inhibition [4]: inactive; inhibition [5]: inactive; inhibition [6]: inactive; solubility [7]: 991 µM (≈ 444 µg/mL); solubility [8]: 2 µM (≈ 0.897 µg/mL); remaining at 24 h [9]: 99.9%; IC50 (NIH3T3): 68 µM; IC50 (U373 MG): 23 µM; K [10]: 0.03482 ×10⁻¹ /min; microsomal CLint at 5 µM [11]: 59.2 µL/min/mg; half-life at 5 µM [12]: 19.9 min; K [13]: 0.02842 ×10⁻¹ /min; microsomal CLint at 5 µM [14]: 47.4 µL/min/mg; half-life at 5 µM [15]: 24.4 min; Activity (IMR-32 [16]): Non-Toxic; Activity (IMR-32 [17]): Active; Activity (IMR-32 [18]): Active; Retention_time [19]: 9.004 min |

Reference: ChEMBL document CHEMBL4406846, “Development of novel multipotent compounds modulating endocannabinoid and dopaminergic systems” (Eur J Med Chem, 2019)
